# Measured values taken from ChEMBL document CHEMBL1275556, “High prevalence of plasmid-mediated quinolone resistance genes qnr and aac(6')-Ib-cr in clinical isolates of Enterobacteriaceae from nine teaching hospitals in China” (2008).
# Tests used:
# Citrobacter freundii [1] = assay: Antimicrobial activity against aac(6')-Ib-cr-positive Citrobacter freundii TJ15 harboring GyrA T83I, ParC S80I mutant, wild-type GyrB, qnrB genes by agar dilution method; format: functional
# In short: (§1)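 MICs were determined by the CLSI agar dilution method (M7-A7) and interpreted against CLSI M100-S17 breakpoints.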
# Citrobacter freundii [2] = assay: Antimicrobial activity against aac(6')-Ib-cr-negative Citrobacter freundii JN64T harboring qnrA gene by agar dilution method; format: functional; in short: as §1
# Enterobacter cloacae [3] = assay: Antimicrobial activity against aac(6')-Ib-cr-negative Enterobacter cloacae FJ67 harboring […] and qnrS genes by agar dilution method; format: functional
# Citrobacter freundii [4] = assay: Antimicrobial activity against aac(6')-Ib-cr-positive Citrobacter freundii TJ15T harboring wild-type GyrA, ParC, GyrB genes by agar dilution method; format: functional; in short: as §1
# Citrobacter freundii [5] = assay: Antimicrobial activity against aac(6')-Ib-cr-positive Citrobacter freundii JS33T harboring qnrA gene by agar dilution method; format: functional; in short: as §1
# Klebsiella pneumoniae [6] = assay: Antimicrobial activity against aac(6')-Ib-cr-positive Klebsiella pneumoniae WH99 harboring wild-type GyrA, ParC, GyrB and qnrB genes by agar dilution method; format: functional
# In short: (§2)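 MICs were determined on clinical isolates by CLSI agar dilution (M7-A7) and interpreted against CLSI M100-S17 breakpoints.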
# Citrobacter freundii [7] = assay: Antimicrobial activity against aac(6')-Ib-cr-positive Citrobacter freundii PU55T harboring wild-type GyrA, ParC, GyrB and qnrA genes by agar dilution method
# Enterobacter cloacae [8] = assay: Antimicrobial activity against aac(6')-Ib-cr-positive Enterobacter cloacae FJ63T harboring qnrS gene by agar dilution method; format: functional
# Citrobacter freundii [9] = assay: Antimicrobial activity against aac(6')-Ib-cr-negative Citrobacter freundii JN64 harboring GyrA T83I, wild-type ParC, GyrB and qnrA genes by agar dilution method; format: functional; in short: as §1
# Klebsiella pneumoniae [10] = assay: Antimicrobial activity against aac(6')-Ib-cr-positive Klebsiella pneumoniae JN132 harboring GyrA S83I, ParC S80I mutant, wild-type GyrB and qnrB genes by agar dilution method; format: functional; in short: as §2
# Klebsiella pneumoniae [11] = assay: Antimicrobial activity against aac(6')-Ib-cr-positive Klebsiella pneumoniae GZ40T harboring qnrB gene by agar dilution method
# Enterobacter cloacae [12] = assay: Antimicrobial activity against aac(6')-Ib-cr-negative Enterobacter cloacae WH42 harboring wild-type GyrA, ParC, GyrB and qnrA genes by agar dilution method; format: functional
# Klebsiella pneumoniae [13] = assay: Antimicrobial activity against aac(6')-Ib-cr-positive Klebsiella pneumoniae SY26 harboring GyrA S83I, ParC S80I mutant, wild-type GyrB and qnrB genes by agar dilution method; format: functional; in short: as §2
# Klebsiella pneumoniae [14] = assay: Antimicrobial activity against aac(6')-Ib-cr-positive Klebsiella pneumoniae JN132T harboring qnrB gene by agar dilution method; format: functional
# In short: (§3)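 Transconjugants were made by conjugating a qnr/aac(6')-Ib-cr donor with azide-resistant E. coli J53. Selection used Trypticase soy agar with sodium azide 150 µg/ml and sulfamethoxazole 180 µg/ml. […] MICs were read by CLSI agar dilution (M7-A7) and interpreted per M100-S17.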
# Enterobacter cloacae [15] = assay: Antimicrobial activity against aac(6')-Ib-cr-negative Enterobacter cloacae FJ61 harboring GyrA S83I, GyrA D87A, ParC S80I mutant, wild-type GyrB and qnrS genes by agar dilution method; format: functional
# Klebsiella pneumoniae [16] = assay: Antimicrobial activity against aac(6')-Ib-cr-negative Klebsiella pneumoniae SY22 harboring GyrA S83I, ParC S80I mutant, wild-type GyrB and qnrS genes by agar dilution method; format: functional; in short: as §1
# Enterobacter cloacae [17] = assay: Antimicrobial activity against aac(6')-Ib-cr-negative Enterobacter cloacae FJ67T harboring qnrS gene by agar dilution method; format: functional
# Escherichia coli [18] = assay: Antimicrobial activity against aac(6')-Ib-cr-positive Escherichia coli FJ3T harboring wild-type GyrA, ParC, GyrB and qnrB genes by agar dilution method
# Escherichia coli [19] = assay: Antimicrobial activity against aac(6')-Ib-cr-negative Escherichia coli PU12T harboring wild-type GyrA, GyrB, ParC and qnrS genes by agar dilution method; format: functional; in short: as §1
# Enterobacter cloacae [20] = assay: Antimicrobial activity against aac(6')-Ib-cr-negative Enterobacter cloacae GZ47 harboring qnrB and qnrS genes by agar dilution method; format: functional
# Citrobacter freundii [21] = assay: Antimicrobial activity against aac(6')-Ib-cr-positive Citrobacter freundii PU55 harboring GyrA T83I, ParC S80I mutant, wild-type GyrB, qnrA genes by agar dilution method; format: functional; in short: as §1
# Klebsiella pneumoniae [22] = assay: Antimicrobial activity against aac(6')-Ib-cr-positive Klebsiella pneumoniae JN41T harboring qnrB gene by agar dilution method; format: functional; in short: as §3
# Klebsiella pneumoniae [23] = assay: Antimicrobial activity against aac(6')-Ib-cr-positive Klebsiella pneumoniae JN41 harboring GyrA S83I, ParC S80I mutant, wild-type GyrB and qnrB genes by agar dilution method; format: functional; in short: as §2
# Enterobacter cloacae [24] = assay: Antimicrobial activity against aac(6')-Ib-cr-negative Enterobacter cloacae GZ47T harboring qnrB gene by agar dilution method; format: functional
# Klebsiella pneumoniae [25] = assay: Antimicrobial activity against aac(6')-Ib-cr-positive Klebsiella pneumoniae WH99T harboring qnrB gene by agar dilution method; format: functional; in short: as §3
# Klebsiella pneumoniae [26] = assay: Antimicrobial activity against aac(6')-Ib-cr-positive Klebsiella pneumoniae GZ40 harboring GyrA S83I, ParC S80I mutant, wild-type GyrB and qnrB genes by agar dilution method; format: functional; in short: as §1
# Escherichia coli [27] = assay: Antimicrobial activity against aac(6')-Ib-cr-negative Escherichia coli PU12 harboring GyrA S83L mutant, wild-type GyrB, ParC and qnrS genes by agar dilution method; format: functional; in short: as §1
# Citrobacter freundii [28] = assay: Antimicrobial activity against aac(6')-Ib-cr-positive Citrobacter freundii JN1 harboring GyrA T83I, ParC S80I mutant, wild-type GyrB and qnrA genes by agar dilution method; format: functional; in short: as §1
# Klebsiella pneumoniae [29] = assay: Antimicrobial activity against aac(6')-Ib-cr-positive Klebsiella pneumoniae SY26T harboring wild-type GyrA, ParC, GyrB and qnrB genes by agar dilution method; format: functional
# In short: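 Transconjugants were made by conjugating a qnr/aac(6')-Ib-cr donor with azide-resistant E. coli J53. MICs were read by CLSI agar dilution (M7-A7) and interpreted per M100-S17.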
# Enterobacter cloacae [30] = assay: Antimicrobial activity against aac(6')-Ib-cr-negative Enterobacter cloacae WH42T harboring qnrA gene by agar dilution method; format: functional
# Enterobacter cloacae [31] = assay: Antimicrobial activity against aac(6')-Ib-cr-negative Enterobacter cloacae FJ61T harboring qnrS gene by agar dilution method; format: functional
# Enterobacter cloacae [32] = assay: Antimicrobial activity against aac(6')-Ib-cr-negative Enterobacter cloacae SH39T harboring qnrA gene by agar dilution method; format: functional
# Enterobacter cloacae [33] = assay: Antimicrobial activity against aac(6')-Ib-cr-negative Enterobacter cloacae GZ51 harboring qnrA gene by agar dilution method; format: functional
# Escherichia coli [34] = assay: Antimicrobial activity against aac(6')-Ib-cr-positive Escherichia coli FJ3 harboring GyrA S83L, ParC S80R mutant, wild-type GyrB and qnrB genes by agar dilution method; format: functional; in short: as §1
# Escherichia coli [35] = assay: Antimicrobial activity against Escherichia coli J53 harboring wild-type GyrA, ParC, GyrB genes by agar dilution method
# Enterobacter cloacae [36] = assay: Antimicrobial activity against aac(6')-Ib-cr-negative Enterobacter cloacae SH39 harboring GyrA S83I, ParC S80I mutant, wild-type GyrB and qnrA genes by agar dilution method; format: functional
# Citrobacter freundii [37] = assay: Antimicrobial activity against aac(6')-Ib-cr-positive Citrobacter freundii JN1T by agar dilution method; format: functional; in short: as §1
# Enterobacter cloacae [38] = assay: Antimicrobial activity against aac(6')-Ib-cr-positive Enterobacter cloacae FJ63 harboring GyrA S83I, GyrA D87A, ParC S80I mutant, wild-type GyrB and qnrS genes by agar dilution method; format: functional
# Enterobacter cloacae [39] = assay: Antimicrobial activity against aac(6')-Ib-cr-negative Enterobacter cloacae GZ51T harboring qnrA gene by agar dilution method; format: functional
# Citrobacter freundii [40] = assay: Antimicrobial activity against aac(6')-Ib-cr-positive Citrobacter freundii JS33 harboring GyrA T83I mutant, wild-type ParC, GyrB, qnrA and qnrB genes by agar dilution method; format: functional; in short: as §1
# Klebsiella pneumoniae [41] = assay: Antimicrobial activity against aac(6')-Ib-cr-negative Klebsiella pneumoniae SY22T harboring qnrS gene by agar dilution method; format: functional; in short: as §1
smiles,measurement,setting,value
NCC[C@H](O)C(=O)N[C@@H]1C[C@H](N)[C@@H](O[C@H]2O[C@H](CN)[C@@H](O)[C@H](O)[C@H]2O)[C@H](O)[C@H]1O[C@H]1O[C@H](CO)[C@@H](O)[C@H](N)[C@H]1O [AMIKACIN],MIC,Citrobacter freundii [1],4 µg/mL
same,MIC,Citrobacter freundii [2],> 256 µg/mL
same,MIC,Enterobacter cloacae [3],32 µg/mL
same,MIC,Citrobacter freundii [4],4 µg/mL
same,MIC,Citrobacter freundii [5],4 µg/mL
same,MIC,Klebsiella pneumoniae [6],2 µg/mL
same,MIC,Citrobacter freundii [7],4 µg/mL
same,MIC,Enterobacter cloacae [8],64 µg/mL
same,MIC,Citrobacter freundii [9],> 256 µg/mL
same,MIC,Klebsiella pneumoniae [10],64 µg/mL
same,MIC,Klebsiella pneumoniae [11],4 µg/mL
same,MIC,Enterobacter cloacae [12],16 µg/mL
same,MIC,Klebsiella pneumoniae [13],64 µg/mL
same,MIC,Klebsiella pneumoniae [14],64 µg/mL
same,MIC,Enterobacter cloacae [15],2 µg/mL
same,MIC,Klebsiella pneumoniae [16],2 µg/mL
same,MIC,Enterobacter cloacae [17],16 µg/mL
same,MIC,Escherichia coli [18],2 µg/mL
same,MIC,Escherichia coli [19],4 µg/mL
same,MIC,Enterobacter cloacae [20],1 µg/mL
same,MIC,Citrobacter freundii [21],4 µg/mL
same,MIC,Klebsiella pneumoniae [22],4 µg/mL
same,MIC,Klebsiella pneumoniae [23],4 µg/mL
same,MIC,Enterobacter cloacae [24],1 µg/mL
same,MIC,Klebsiella pneumoniae [25],2 µg/mL
same,MIC,Klebsiella pneumoniae [26],8 µg/mL
same,MIC,Escherichia coli [27],8 µg/mL
same,MIC,Citrobacter freundii [28],4 µg/mL
same,MIC,Klebsiella pneumoniae [29],32 µg/mL
same,MIC,Enterobacter cloacae [30],16 µg/mL
same,MIC,Enterobacter cloacae [31],2 µg/mL
same,MIC,Enterobacter cloacae [32],2 µg/mL
same,MIC,Enterobacter cloacae [33],> 256 µg/mL
same,MIC,Escherichia coli [34],4 µg/mL
same,MIC,Escherichia coli [35],1 µg/mL
same,MIC,Enterobacter cloacae [36],2 µg/mL
same,MIC,Citrobacter freundii [37],2 µg/mL
same,MIC,Enterobacter cloacae [38],> 256 µg/mL
same,MIC,Enterobacter cloacae [39],> 256 µg/mL
same,MIC,Citrobacter freundii [40],4 µg/mL
same,MIC,Klebsiella pneumoniae [41],2 µg/mL
